Assay results taken from ChEMBL document CHEMBL4138168, “Design and synthesis of novel thiobarbituric acid derivatives targeting both wild-type and BRAF-mutated melanoma cells” (Eur J Med Chem, 2018).
Calls of active or inactive are those of the source. The calls are words filed in the database; no cut-off is given here.

Tests used:
UACC-903 [1] = assay: Cytotoxicity against human UACC-903 cells assessed as cell viability at 25 uM after 48 hrs by MTT assay relative to control; format: functional, cell-based; details: UACC-903, 48 h
Method in brief: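 MCF10A normal breast epithelial cells were kept in MEGM mammary epithelial medium; the cancer lines were in DMEM with 10% FBS, 37 °C. OD at 570 nm with 630 nm background, expressed relative to control.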

CHL-1 [2] = assay: Antiproliferative activity against human CHL-1 cells harboring wild type BRAF after 48 hrs by MTT assay; format: functional, cell-based; details: CHL-1, 48 h
Method in brief: (§1)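 3,000 cells per well, grown at 37 °C (DMEM with 10% FBS and penicillin/streptomycin; HCT116 in McCoy's 5A). Cells exposed in triplicate to 0.5–25 μM compound for 48 h. MTT (5 mg/mL PBS stock) added for 3 h, formazan dissolved in DMSO, OD read at 570 nm minus 630 nm background. IC50 from non-linear regression of two independent experiments.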

[3] = Antiproliferative activity against human A375M cells after 48 hrs by MTT assay; format: functional, cell-based; method in brief: as §1
UACC-903 [4] = assay: Antiproliferative activity against human UACC-903 cells harboring BRAF mutant after 48 hrs by MTT assay; format: functional, cell-based; details: UACC-903, 48 h; method in brief: as §1
WM 266-4 = assay: Antiproliferative activity against human WM266.4 cells after 48 hrs by MTT assay; format: functional, cell-based; details: WM 266-4, 48 h; method in brief: as §1
UACC-903 [5] = assay: Induction of apoptosis in human UACC-903 cells harboring BRAF mutant assessed as increase in dead cells at 25 uM after 24 hrs by Calcein-AM/ethidium bromide staining-based fluorescence assay (reference value: 3%); format: functional
UACC-903 [6] = assay: Induction of apoptosis in human UACC-903 cells harboring BRAF mutant assessed as viable cells at 5 uM after 24 hrs by Annexin V/7-AAD staining-based assay (reference value: 95.64%); format: functional; details: UACC-903, 24 h, read-out: Activity
UACC-903 [7] = assay: Induction of apoptosis in human UACC-903 cells harboring BRAF mutant assessed as late apoptotic cells at 5 uM after 24 hrs by Annexin V/7-AAD staining-based assay (reference value: 1.56%); format: functional
UACC-903 [8] = assay: Induction of apoptosis in human UACC-903 cells harboring BRAF mutant assessed as necrotic cells at 5 uM after 24 hrs by Annexin V/7-AAD staining-based assay (reference value: 0.12%); format: functional
UACC-903 [9] = assay: Induction of apoptosis in human UACC-903 cells harboring BRAF mutant assessed as viable cells at 25 uM after 24 hrs by Annexin V/7-AAD staining-based assay (reference value: 95.64%); format: functional; details: UACC-903, 24 h, read-out: Activity
UACC-903 [10] = assay: Induction of apoptosis in human UACC-903 cells harboring BRAF mutant assessed as early apoptotic cells at 25 uM after 24 hrs by Annexin V/7-AAD staining-based assay (reference value: 2.68%); format: functional
UACC-903 [11] = assay: Induction of apoptosis in human UACC-903 cells harboring BRAF mutant assessed as necrotic cells at 25 uM after 24 hrs by Annexin V/7-AAD staining-based assay (reference value: 0.12%); format: functional
UACC-903 [12] = assay: Induction of apoptosis in human UACC-903 cells harboring BRAF mutant assessed as dead cells level at 5 uM after 24 hrs by AAD dye containing caspase 3/7 activity assay (reference value: 0.06%); format: functional
UACC-903 [13] = assay: Induction of apoptosis in human UACC-903 cells harboring BRAF mutant assessed as live cells level at 5 uM after 24 hrs by AAD dye containing caspase 3/7 activity assay (reference value: 90.06%); format: functional
UACC-903 [14] = assay: Induction of apoptosis in human UACC-903 cells harboring BRAF mutant assessed as apoptotic dead cells level at 5 uM after 24 hrs by AAD dye containing caspase 3/7 activity assay (reference value: 3%); format: functional
UACC-903 [15] = assay: Induction of apoptosis in human UACC-903 cells harboring BRAF mutant assessed as apoptotic dead cells level at 25 uM after 24 hrs by AAD dye containing caspase 3/7 activity assay (reference value: 3%); format: functional
UACC-903 [16] = assay: Induction of apoptosis in human UACC-903 cells harboring BRAF mutant assessed as increase in phosphorylated Bcl-2 level at 5 to 25 uM after 24 hrs by Western blot analysis; format: functional, cell-based
Method in brief: (§2)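 2 × 10^6 cells treated with the indicated concentrations for 24 h. Whole-cell lysates run on SDS-PAGE, transferred to PVDF, probed with antibodies against apoptosis/survival proteins, and detected by enhanced chemiluminescence.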

UACC-903 [17] = assay: Induction of apoptosis in human UACC-903 cells harboring BRAF mutant assessed as decrease in survivin level at 5 to 25 uM after 24 hrs by Western blot analysis; format: functional, cell-based; method in brief: as §2
UACC-903 [18] = assay: Induction of apoptosis in human UACC-903 cells harboring BRAF mutant assessed as […] in cleaved PARP level at 5 to 25 uM after 24 hrs by Western blot analysis; format: functional, cell-based; method in brief: as §2
PANC-1 = assay: Antiproliferative activity against human PANC1 cells after 48 hrs by MTT assay; format: functional, cell-based; details: PANC-1, 48 h; method in brief: as §1
MDA-MB-231 [19] = assay: Antiproliferative activity against ER/PR/HER2 deficient human MDA-MB-231 cells after 48 hrs by MTT assay; format: functional, cell-based; details: MDA-MB-231, 48 h; method in brief: as §1
MCF7 [20] = assay: Antiproliferative activity against human MCF7 cells expressing ER/PR/HER2 after 48 hrs by MTT assay; format: functional, cell-based; details: MCF7, 48 h; method in brief: as §1
HCT-116 = assay: Antiproliferative activity against human HCT116 cells after 48 hrs by MTT assay; format: functional, cell-based; details: HCT-116, 48 h; method in brief: as §1
MCF7 [21] = assay: Cytotoxicity against human MCF7 cells assessed as cell viability at 25 uM after 48 hrs by MTT assay relative to control; format: functional; details: MCF7, 48 h, read-out: Activity
Method in brief: (§3)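 MTT viability at a single 25 μM dose, 48 h, 3,000 cells/well. MCF10A normal breast epithelial cells were kept in MEGM mammary epithelial medium; the cancer lines were in DMEM with 10% FBS, 37 °C. OD at 570 nm with 630 nm background, expressed relative to control.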

MDA-MB-231 [22] = assay: Cytotoxicity against human MDA-MB-231 cells assessed as cell viability at 25 uM after 48 hrs by MTT assay relative to control; format: functional; details: MDA-MB-231, 48 h, read-out: Activity; method in brief: as §3
[23] = Selectivity ratio of cytotoxicity against human MCF10A cells to cytotoxicity against human MDA-MB-231 cells; format: toxicity, cell-based; details: MCF10A cells versus MDA-MB-231 cells
[24] = Selectivity ratio of cytotoxicity against human MCF10A cells to IC50 for human UACC-903 cells harboring BRAF mutant; format: toxicity, cell-based; details: MCF10A cells versus UACC-903 cells harboring BRAF mutant
CHL-1 [25] = assay: Induction of apoptosis in human CHL-1 cells harboring wild type BRAF assessed as increase in phosphorylated Bcl-2 level at 5 to 25 uM after 24 hrs by Western blot analysis; format: functional, cell-based; method in brief: as §2
CHL-1 [26] = assay: Induction of apoptosis in human CHL-1 cells harboring wild type BRAF assessed as decrease in Bcl-xL level at 5 to 25 uM after 24 hrs by Western blot analysis; format: functional, cell-based; method in brief: as §2
CHL-1 [27] = assay: Induction of apoptosis in human CHL-1 cells harboring wild type BRAF assessed as […] in cleaved PARP level at 5 to 25 uM after 24 hrs by Western blot analysis; format: functional, cell-based; method in brief: as §2

Row | SMILES | IC50 (UACC-903 [1]) | IC50 (CHL-1 [2]) | IC50 [3] | IC50 (UACC-903 [4]) | IC50 (WM 266-4) | Activity (UACC-903 [5]) | viability at 5 µM (UACC-903 [6]) | Activity (UACC-903 [7]) | Activity (UACC-903 [8]) | viability at 25 µM (UACC-903 [9]) | Activity (UACC-903 [10]) | Activity (UACC-903 [11]) | Activity (UACC-903 [12]) | Activity (UACC-903 [13]) | Activity (UACC-903 [14]) | Activity (UACC-903 [15]) | Activity (UACC-903 [16]) | Activity (UACC-903 [17]) | Activity (UACC-903 [18]) | IC50 (PANC-1) | also measured
1 | O=C1NC(=S)N(c2ccccc2)C(=O)/C1=C/C=C/c1cccs1 | 3.8 µM | 6.5 µM | 14.8 µM | 7.6 µM | 9.2 µM | 15 - 25% | 92.6% | 3.18% | 0.54% | 29.4% | 21.04% | 5.31% | 0.18% | 87.26% | 2.88% | 24.1% | Active | Active | Active | 8.3 µM | IC50 (MDA-MB-231 [19]): 8.3 µM; IC50 (MCF7 [20]): 16.5 µM; IC50 (HCT-116): 2.4 µM; viability at 25 µM (MCF7 [21]): 20 to 30%; viability at 25 µM (MDA-MB-231 [22]): 20 to 30%; selectivity ratio [23]: 2; selectivity ratio [24]: 3; Activity (CHL-1 [25]): Active; Activity (CHL-1 [26]): Active; Activity (CHL-1 [27]): Active
2 | O=C1NC(=S)NC(=O)C1=C/C=C/c1cccs1 | 4 µM | 7.2 µM | 10.6 µM | 8.1 µM | 7.9 µM | 70% | 91.3% | 3.14% | 0.4% | 25.8% | 30.28% | 3.42% | 0.32% | 90.28% | 3.94% | 43.88% | Active | Active | Active | 19.1 µM | IC50 (MDA-MB-231 [19]): 7.6 µM; IC50 (MCF7 [20]): 16.2 µM; IC50 (HCT-116): 7.7 µM; viability at 25 µM (MCF7 [21]): 20 to 30%; viability at 25 µM (MDA-MB-231 [22]): 20 to 30%; selectivity ratio [23]: 2; selectivity ratio [24]: 3; Activity (CHL-1 [25]): Active; Activity (CHL-1 [26]): Active; Activity (CHL-1 [27]): Active
